A selection: hits, their analogues and other compounds. The true share with any hit is near 2.1%.
IEC-6 cytotox – kills IEC-6 intestinal cells in KLF5 counter-screen; IEC-6 cytotoxicity, luminescence viability; inhibition, % at 5 µM; 0.78% of 290,000 active; AID 1825; in the data active = inhibition above about 22%;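 also: 0% = plate median of test compound wells and 100% = cytotoxic reference compound wells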
b-catenin transl – modulators of beta-catenin nuclear translocation; HeLa beta-catenin nuclear translocation, immunofluorescence imaging; nuclear translocation activity, % at 5 µM; 0.3% of 190,000 active; AID 1665;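 active = nuclear translocation activity above 50% at 5 µM, with a well cell count of 50 or more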;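 also: per-cell ratio of nuclear to cytoplasmic median beta-catenin stain intensity; plate controls were DMSO negative control for no effect and GSK-3 inhibitor IX positive control for full effect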
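Technique: fluorescence imaging of beta-catenin antibody stain plus DAPI / Material: human HeLa cell line / Incubation: compound treatment 24 h, 37°C, 5% CO2 / Read-out basis: % activation of per-cell nuclear versus cytoplasmic median beta-catenin signal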
KLF5 inhibitor – kruppel-like factor 5 inhibition; DLD-1 KLF5 promoter-luciferase reporter, luminescence; 0.23% of 290,000 active; inhibition, % at 5 µM;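 active = inhibition above a per-plate limit of that plate's mean compound inhibition plus 3 SD, cut at about 60% in these data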;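 also: 0% = DMSO wells and 100% = LY294002 at 200 µM; higher means less KLF5 promoter-driven luciferase light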
Ba/F3 V617F tox – reduce viability of Ba/F3 cells dependent on JAK2V617F; inhibition, % at 5.6 µM; AID 1446; 1.1% of 220,000 active; Ba/F3 EpoR-JAK2V617F viability, ATP luminescence;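 active = inhibition above the campaign mean plus 3 SD over all tested compounds, cut at about 24% in these data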;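 also: cytokine-independent growth of Ba/F3 cells driven by EpoR plus mutant JAK2; 0% = DMSO-treated cells and 100% = JAK inhibitor I control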
BaF3 parental – reduces parental Ba/F3 cell viability, JAK2V617F counter-screen; CellTiter-Glo ATP luminescence; inhibition, % at 5.6 µM; 1.1% of 220,000 active; AID 1486;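 active = inhibition above a per-campaign cutoff, the mean inhibition of all tested compounds plus 3 SD, cut at about 27% in these data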;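 also: 0% = DMSO wells and 100% = JAK Inhibitor I control wells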
MT stabilizer – microtubule stabilization, imaging screen; AID 2205; % tubulin-high responders, % at 10 µM; HeLa tubulin immunostaining HCS, 24 h; share of cells brighter than vehicle mean+2SD; 0.83% of 200,000 active;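 active = plate Z-score above 3 for both tubulin-high and condensed-nucleus cell shares, with cell loss under 80%, at 10 µM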;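 also: anti alpha tubulin signal scored within the nucleus-defined area of each cell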
* hit, by the source's call; i = inactive; · = not tested or not shown.

SMILES	IEC-6 cytotox	b-catenin transl	KLF5 inhibitor	Ba/F3 V617F tox	BaF3 parental	MT stabilizer
O=c1c2ccccc2nc(N/N=C/c2c(O)ccc3ccccc23)n1O	2.2	0.5	-40.5	92.5*	74.4*	2.6
C=CCNC(=O)NC(=O)CSc1nnc(C(F)(F)F)n1C	1.8	-0.3	-24.4	2.1	1.5	2.4
O=C(Nc1ccccc1N1CCCCC1)c1ccc(-c2ccc(Cl)cc2)o1	-0.8	64.4*	-0.5	-1.8	-1.5	29.3*
O=C(N/N=C/c1cccs1)C1COc2ccccc2O1 (configuration not stated)	-1.3	10.9	2.3	0.2	0.8	39.8*
Cc1ccc(NC(=O)CN(C)C(=O)c2cc3ccccc3o2)cc1	-11.8	-1.9	-5.5	-0.8	8.0	4.7
Cc1ccc(S(=O)(=O)N2CCC(NC(=O)C3CCCCC3)CC2)cc1	-0.8	·	-4.4	·	·	·
CCc1ccc(NC(=O)COc2ccc(F)cc2C(=O)c2cnn(-c3ccccc3)c2)cc1	-5.7	-0.2	-41.4	-1.3	3.4	20.2*
CC(=NCCc1c(C)[nH]c2ccc(C)cc12)C1=C(O)CC(c2ccccc2)CC1=O (configuration not stated)	6.1	9.7	-1.1	1.3	5.7	15.6*
C[N+]1=C(/C=C/Nc2ccccc2Cl)C(C)(C)c2ccccc21	0.3	0.3	-14.5	58.8*	63.1*	4.6
Cc1ccc2c(c1)S/C(=C/c1ccc[n+](C)c1)N2CCO	0.5	·	5.1	88.3*	70.9*	3.5
CCC(=O)N/N=C/c1ccc(-c2ccc([N+](=O)[O-])cc2)o1	-0.4	-0.1	-50.3	-1.9	-2.8	3.3
O=c1oc(-c2ccccc2)nc2ccsc12	3.9	-3.4	-13.6	4.0	39.3*	1.6
CN1c2ccccc2C(C)(C)C12C=Nc1c(ccc3ccccc13)O2 (configuration not stated)	0.6	0.7	-21.5	2.2	8.6	2.1
Cc1c(NS(=O)(=O)c2cc(C(=O)NCCN(C)C)ccc2Cl)c(=O)n(-c2ccccc2)n1C	-4.8	·	-8.9	·	·	·
CC(=O)N1c2ccccc2C(C)=CC1(C)C	-3.5	-0.4	-24.8	-2.5	-5.9	·
C=CCSc1nc2sc(C)c(C)c2c(=O)n1CC=C	-3.0	0.4	-8.7	-4.7	-0.5	2.2
Clc1ccc(CSc2nncn2-c2ccccn2)cc1	1.8	-3.5	-18.0	-2.3	6.5	4.5
CC(C)CCNC1=CC(=O)CC(c2ccccc2)C1 (configuration not stated)	-1.5	·	-10.8	-0.1	4.5	13.2*
C#CC[N+]1(CC#Cc2ccccc2)CCOCC1	-1.7	-3.3	-13.8	2.7	12.2	2.1
COc1ccc(N(C(C)C(=O)N2CCC(Cc3ccccc3)CC2)S(C)(=O)=O)cc1 (configuration not stated)	3.1	1.7	-4.6	2.2	4.8	2.2
COc1ccc(CC(=O)N/N=C/c2c(C)n(C)c3ccccc23)cc1OC	13.9	0.5	21.9	4.2	1.4	·
CCOc1ccc(CCNC(=O)Cn2cccc2C(=O)c2ccccc2)cc1OCC	-0.6	-5.1	8.4	0.9	1.8	4.2
Fc1ccccc1Cn1c2[n+](c3ccc(C(F)(F)F)cc31)CCCCC2	1.1	-1.9	-20.3	14.7	32.6*	5.4
Cc1ccc(Cl)c(NC(=S)N(CCCN2CCOCC2)Cc2ccco2)c1	6.2	0.5	-2.4	10.8	35.7*	4.1
O=C(Nc1ccc(Cl)cc1C(F)(F)F)C(Sc1nnc(-c2cccs2)o1)c1ccccc1 (configuration not stated)	8.2	32.7	-32.8	-1.0	5.0	14.3*
SMILES	IEC-6 cytotox	b-catenin transl	KLF5 inhibitor	Ba/F3 V617F tox	BaF3 parental	MT stabilizer
COCCN1CC(CNC(=O)c2cc(COc3ccc(C)c(C)c3)on2)CC1=O (configuration not stated)	-4.8	·	-22.1	·	·	·
CCN(CC)c1ccc(-c2n[nH]c(=S)n2-c2ccccc2)cc1	0.8	4.3	-2.1	3.2	4.7	24.8*
O=c1c2ccc(Cl)cc2nc(-c2cccc(C(F)(F)F)c2)n1O	-6.2	4.1	40.5	59.7*	56.2*	1.4
O=C(Nc1ccc(-c2nc3ccccc3s2)c(OC(=O)c2ccccc2)c1)c1ccccc1	0.8	-2.1	-14.1	-0.6	2.6	i
Oc1nc(Nc2ccc(F)cc2)sc1/C=C1\C=Nc2ccccc21	-1.5	1.9	-36.3	-2.1	2.6	·
COc1ccc(CN(C)Cc2nc(Cc3cccc(F)c3)no2)c2cccnc12	9.2	0.8	8.4	46.3*	61.9*	3.2
O=C(NNc1cccc(Cl)n1)c1c(F)cccc1F	-4.8	-3.0	-29.0	2.7	6.6	2.6
CC1(C)Cc2nc3sc4c(=O)n(CC(=O)NCc5ccco5)cnc4c3cc2CO1	3.2	0.6	-7.3	0.3	3.5	31.7*
CCOC(=O)c1c(NC(=O)CN2CCN(C)CC2)sc(C(=O)Nc2ccccc2)c1C	-4.5	-1.1	-67.4	6.3	7.3	35.7*
Cc1cccc2c(C(=O)N3CCCCC3)cc(-c3ccccc3)nc12	-2.7	·	-23.3	·	·	·
C[n+]1cc(-c2ccccc2)n2c1CCCCC2	1.0	2.6	-32.5	64.8*	64.2*	2.1
CCC/C(=N/NC(=O)c1ccccc1Cl)c1ccccc1	-1.1	0.7	-5.7	-0.1	3.2	4.0
CCC1=NN(C(=O)C(=O)Nc2ccc(Br)cc2)C(O)(C(F)(F)F)C1 (configuration not stated)	1.5	1.0	-42.7	4.8	10.0	3.7
O=C(CCSc1nc2ccccc2s1)N/N=C/c1c(O)ccc2ccccc12	1.5	1.7	-10.8	1.4	3.7	20.6*
O=C(Nc1ccc(-n2cccc2)cc1)C1CC1	-2.2	-2.0	-8.5	0.0	5.4	5.8
NS(=O)(=O)c1ccc2c(c1)oc(=O)c1cc(S(N)(=O)=O)ccc12	-3.8	0.9	-27.3	3.6	9.7	3.4
Clc1ccc(-c2cn(-c3ccc(Cl)cc3)c3[n+]2CCCCC3)cc1	1.5	0.8	-13.8	46.3*	62.1*	·
COc1ccc(-n2c(/C=C(\C)O)nc(=O)c3c(C)cc(C)nc32)cc1	-0.8	·	-35.0	2.6	5.8	2.7
CCOc1ccc(C2c3cc(OC)c(OC)cc3CC(=O)N2c2ccc(OC)cc2)cc1 (configuration not stated)	-0.5	11.4	10.2	0.3	3.5	42.3*
CCOc1ccc(N2CCc3c(C)nc(SC)nc32)cc1	-4.9	125.3*	-19.8	-1.3	-0.3	30.9*
CCCNC(=O)CS(=O)(=O)c1ccccc1	3.5	·	-3.7	·	·	·
Cc1c(NC(N)=O)c(=O)n(-c2ccccc2)n1C	3.6	-0.6	5.4	1.1	79.8*	1.1
CNc1cc(CSC)nc(SCc2ccc(Cl)cc2Cl)n1	-1.0	0.9	-3.9	-1.4	0.8	1.5
COc1ccccc1N1CCN(c2cc(=O)n(Cc3ccc(F)cc3)c(=O)[nH]2)CC1	-3.5	1.4	9.5	-2.2	4.3	21.8*
